Assay outcomes from PubChem BioAssay.
KCNK9 block = KCNK9 potassium channel inhibitors, primary screen, HEK293 cells, thallium flux | Potassium channel subfamily K member 9 (Homo sapiens), Q9NPC2 | FluxOR thallium flux fluorescence; stronger effect = lower value | B-score at 10 µM | 310,000 tested, 1.2% active | AID 488922, 2010;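 active means ratio B-score over 3 SD below the library mean, with starting fluorescence within 5 SD of its mean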;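 further: negative B-score means less thallium flux so channel inhibition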
Target sequence (Q9NPC2 whole entry, looked up): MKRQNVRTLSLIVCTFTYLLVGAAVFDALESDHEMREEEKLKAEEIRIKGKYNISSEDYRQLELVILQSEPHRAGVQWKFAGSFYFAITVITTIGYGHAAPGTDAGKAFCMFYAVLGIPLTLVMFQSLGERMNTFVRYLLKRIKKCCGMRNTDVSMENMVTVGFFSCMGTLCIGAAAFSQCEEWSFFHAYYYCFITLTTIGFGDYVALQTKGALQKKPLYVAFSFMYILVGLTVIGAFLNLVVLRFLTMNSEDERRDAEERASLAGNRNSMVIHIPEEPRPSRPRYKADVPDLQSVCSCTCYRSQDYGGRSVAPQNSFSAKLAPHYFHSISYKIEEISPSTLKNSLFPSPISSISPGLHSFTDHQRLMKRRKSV
KCNQ1 pot = potentiators or activators of KCNQ1 channel, primary screen, cell-based, thallium flux, high-throughput; Potassium voltage-gated channel subfamily KQT member 1 (Homo sapiens), P51787; CHO-K1 KCNQ1, thallium flux FluxOR fluorescence; stronger effect = higher value; B-score at 10 µM; 310,000 tested, 0.35% active;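 active means fluorescence ratio B-score, a plate-corrected score, at least three library SD, with initial intensity B-score within 5 SD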
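System: CHO-K1 cells stably expressing KCNQ1 / Medium: assay buffer for compound exposure, DMSO matched across wells / Reagent: thallium- and potassium-containing depolarizing buffer / Compound: one concentration, matched DMSO / Incubation: 20 min compound pretreatment at room temperature / Measured by: kinetic FluxOR fluorescence, 10 s baseline plus 110 s post-stimulus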
Kir21 block = inhibitors of mouse Kir2.1 inward-rectifier potassium channel | B-score at 10 µM | Inward rectifier potassium channel 2 (Mus musculus), P35561 | 310,000 tested, 0.85% active | HEK293-Kir2.1, FluxOR thallium flux fluorescence; stronger effect = lower value;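 active means fluorescence ratio B-score at or below minus 3 SD of library scores, with starting-brightness B-score within 2 SD, cut at about -4.2 in these data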;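 further: channel flux triggered by added potassium and thallium sulfate stimulus; B-score of peak minus minimum fluorescence over baseline after thallium stimulus; more negative B-score means stronger Kir2.1 block with less thallium influx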
KCNQ1 inh = inhibitors of human KCNQ1 channel, primary screen, cell-based, thallium flux, high-throughput. Potassium voltage-gated channel subfamily KQT member 1 (Homo sapiens), P51787. CHO-K1 KCNQ1, FluxOR thallium flux fluorescence; stronger effect = higher value. B-score at 10 µM. 310,000 tested, 1.3% active. AID 2642, 2010;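 active means compounds whose thallium flux B-score, printed positive for inhibition, exceeds three library SD while starting fluorescence stays within three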;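 further: channel opened by potassium depolarization with thallium stimulus after 20 min compound exposure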
hERG rescue = hERG rescue from dofetilide block, primary screen, cell-based, CHO-hERG, FluxOR thallium flux, dofetilide IC70 | Voltage-gated inwardly rectifying potassium channel KCNH2 (Homo sapiens), Q12809 | dofetilide IC70 present | activation (rescue from dofetilide block), less the hit threshold, % at 10 µM | 310,000 tested, 0.51% active | AID 1511, 2009;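 active means activation above the mean of controls blocked by dofetilide plus 5 SD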;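 further: thallium influx through hERG after potassium depolarization seen as dye fluorescence rise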
KCNK3 inh = human KCNK3 channel inhibitors, primary screen, CHO cells, FluxOR thallium flux, B-score | B-score at 10 µM | 340,000 tested, 0.84% active | AID 602410, 2012 | FluxOR fluorescence; stronger effect = lower value;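 active means B-score under library mean minus 4 SD, starting fluorescence ratio at most library mean plus 5 SD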;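 further: more negative B-score means stronger inhibition of thallium flux through KCNK3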
KCNK9 block conf = KCNK9 potassium channel inhibitors, confirmation, HEK293 cells, thallium flux, duplicate; shares compounds with KCNK9 block; FluxOR thallium flux fluorescence; inhibition, % at 10 µM; 4,900 tested, 43% active;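 active means thallium signal inhibited by more than 5 SD of the compound-free buffer control wells, on both duplicate plates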;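 further: 0% = assay buffer control wells without compound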
Kir21 sel = mouse Kir2.1 channel inhibition, confirmation, selectivity assay for KCNK9 modulator project, cell-based, HEK293, thallium flux; 4,900 tested, 4% active; AID 492993, 2010; inhibition, % at 10 µM; Kir2.1 cells, FluxOR thallium flux fluorescence; shares compounds with KCNK9 block;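 active means thallium signal drop more than 5 SD beyond the mean of the no-compound control wells, seen in both duplicate plates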;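 further: signal is fluorescence rise after thallium addition divided by baseline fluorescence; plate controls were assay buffer only for no effect and full block by chlorpromazine control for full effect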
HEK293 Tl ctr = thallium flux in non-induced HEK293 cells, confirmation, counter-screen for KCNK9 inhibitor project, cell-based, second counter screen, non-induced KCNK9-HEK293 | 4,900 tested, 40% active | FluxOR thallium flux | AID 492997, 2010 | inhibition, % at 10 µM | shares compounds with KCNK9 block;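 active means thallium signal drop beyond 5 SD of the untreated control mean, on both duplicate plates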;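 further: plate controls were buffer only IC0 wells for no effect and SID17386958 at its maximal inhibitory level for full effect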
* marks the source's active call; other numbers are inactive results; i = inactive; nt = not tested or not shown. Hits are enriched below; roughly 3.7% of the tested compounds scored in any of these assays.

SMILES	KCNK9 block	KCNQ1 pot	Kir21 block	KCNQ1 inh	hERG rescue	KCNK3 inh	KCNK9 block conf	Kir21 sel	HEK293 Tl ctr
CC[C@@]1(C(=O)OC)N[C@H](CN(C)C(=O)c2ccc(F)cc2)[C@@H]2C(=O)N(C)C(=O)[C@@H]21	nt	nt	nt	nt	nt	i	nt	nt	nt
COc1cccc(C2=NN(C(=O)c3ccco3)C(O)(C(F)(F)F)C2)c1 (stereo not drawn)	i	i	0.61	i	-15	i	nt	nt	nt
CCCCOC(=O)CSC(=S)N(C)Cc1cccs1	i	i	-0.05	i	-10	i	i	i	i
COc1ccc(CNC(=O)/C(C#N)=C2\N=C(NC(=O)c3cccs3)c3ccccc32)cc1	i	i	0.52	i	-8	i	i	i	i
O=C(NCCc1ccccc1)c1ccc2c(c1)OCCO2	i	i	0.87	i	-4	i	i	i	i
CCN(CC)S(=O)(=O)c1cccc(-c2nnc(SCCCC(=O)c3ccccc3)o2)c1	i	i	-0.96	i	-19	i	i	i	i
O=C1NC(c2ccc(-c3ccccc3[N+](=O)[O-])o2)C(C(=O)c2ccccc2)C(O)(C(F)(F)F)N1 (stereo not drawn)	i	i	0.48	i	-6	i	nt	nt	nt
COc1ccc(C(=O)Nc2ccc(N3CCN(Cc4ccccc4)CC3)cc2)cc1	i	i	1.3	i	-9	i	nt	nt	nt
CCn1nc([N+](=O)[O-])c(C(C#N)c2nc3cc(C(F)(F)F)ccc3s2)c(Cl)c1=O (stereo not drawn)	i	i	-5.5*	i	-9	i	i	i	i
CCOC(=O)c1c(NC(=O)c2ccco2)sc2c1CCCC2	i	i	0.29	i	-5	i	nt	nt	nt
Cc1ccc(NC(=O)O/N=C2\CCCCC2c2ccc([N+](=O)[O-])cc2[N+](=O)[O-])cc1 (stereo not drawn)	-10*	i	0.2	i	-6	i	65%*	i	32%*
CCOc1ccccc1NC(=O)C1C2CCC(O2)C1C(=O)O (stereo not drawn)	i	i	-0.67	i	-1	i	nt	nt	nt
O=C(Cc1ccc(Br)cc1)Nc1ccccc1Sc1ccccc1	i	i	0.36	i	3	i	nt	nt	nt
COc1ccc(NC(=O)Nc2ccc3c(c2)C(=O)N([C@@H](C)CO)C[C@@H](C)[C@@H](CN(C)S(=O)(=O)c2cccs2)O3)cc1	nt	nt	nt	nt	nt	i	nt	nt	nt
CC(NC(=O)/C(C#N)=C/c1cn(-c2ccccc2)nc1-c1ccc(F)cc1)c1ccccc1 (stereo not drawn)	i	i	-0.31	i	-6	i	i	i	i
CCc1c(O)nc(SCc2ccccc2)n(C(C)CC)c1=O (stereo not drawn)	i	i	-3.7	i	-5	i	nt	nt	nt
Cn1nc(-c2ccccc2)c(CN2CCN(c3ncccn3)CC2)c1Cl	i	i	-2.7	i	-5	i	i	i	i
Cc1oc(-c2cccc(Cl)c2)nc1CN1CCC(C(=O)NCc2ccco2)CC1	i	i	0.09	i	-15	i	nt	nt	nt
O=C(COc1ccc(Cl)cc1Cl)N1CCCN(C(=O)COc2ccc(Cl)cc2Cl)CC1	-11*	i	1.3	i	-15	i	36%*	i	i
CC(C)[C@H]1CN=C2N(CCNC(=O)CCC3CCCCC3)[C@H](Cc3ccc(O)cc3)CN21	i	i	1.2	i	-4	i	nt	nt	nt
Cc1ccccc1Nc1scc(-c2ccc(Cl)cc2)[n+]1-c1ccccc1C	-8.4*	i	-0.6	i	-17	i	62%*	i	i
CN(C)S(=O)(=O)c1ccc(C(=O)Nc2nnc(-c3ccc4c(c3)CCCC4)o2)cc1	i	i	-0.29	i	-18	i	i	i	i
COc1ccc(NC(=O)N2CCCC2C(=O)Nc2ccc(C)cc2C)cc1 (stereo not drawn)	i	i	1.1	i	-6	i	nt	nt	nt
Cn1c(C(=O)N2CCN(c3cccc(C(F)(F)F)c3)CC2)cc2sccc21	i	i	1.9	i	-14	i	i	i	i
COc1cc(C)nc(N(Cc2ccccc2)S(=O)(=O)c2ccccc2)n1	-16*	i	0.15	i	-12	i	56%*	i	44%*
SMILES	KCNK9 block	KCNQ1 pot	Kir21 block	KCNQ1 inh	hERG rescue	KCNK3 inh	KCNK9 block conf	Kir21 sel	HEK293 Tl ctr
COc1cc(/C=C(\C#N)C(=O)c2c(C)[nH]c3ccccc23)cc(OC)c1OC	i	i	0.88	i	-16	i	nt	nt	nt
COC(=O)c1[nH]c2ccc(Br)cc2c1NC(=O)CN1CCN(C2CCCCC2)CC1	i	i	-4.2	i	-16	i	nt	nt	nt
CC(C)CSc1nc(N2CCOCC2)c2c(c1C#N)CC(C)(C)SC2	nt	nt	nt	nt	nt	i	nt	nt	nt
Cc1cc(C(=O)N2CCN(C(c3ccccc3)c3ccccc3)CC2)no1	i	i	-1.5	i	-8	i	nt	nt	nt
COC(=O)c1ccc(Oc2nc(C)cc(Oc3ccccc3)n2)cc1	i	i	0.54	i	-11	i	i	i	i
CCCCN(CC)C(=O)CSc1nc2ccccc2c(=O)n1CC1COc2ccccc2O1 (stereo not drawn)	i	i	1.4	i	-18	i	i	i	i
Cc1nc(NC(=O)c2ccccc2)sc1-c1csc(NCc2ccccc2)n1	i	i	-0.31	i	-19	i	nt	nt	nt
O=C(NCC1CC1)c1onc(CSc2ccc(F)cc2)c1C(=O)NCC1CC1	i	i	-1.3	i	-3	i	nt	nt	nt
COCCOC(=O)C1=C(C)NC(=O)NC1c1cn(-c2ccccc2)nc1-c1cccs1 (stereo not drawn)	i	i	-2.9	i	-13	i	nt	nt	nt
CCc1nnc(NC(=O)c2ccc(F)c(S(=O)(=O)N3CCCCC3)c2)s1	i	i	0.54	i	-6	i	nt	nt	nt
O=S(=O)(c1ccc(F)cc1)N1CCN(CCc2ccccc2)CC1	i	i	-0.57	i	-6	i	i	i	i
